Screens deposited in PubChem BioAssay by several laboratories.
D1 allo mod: allosteric modulators of human D1 dopamine receptor | P21728 | HEK293 D1, CRE-luciferase, dopamine EC30 potentiation; actives deviate in either direction | B-score at 10 µM | 58,000 tested, 5.9% active;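 active means luminescence count or its row- and column-corrected plate score outside the 99.7% band of the plate's sample wells, on either side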
TNAP act DEA: human TNAP activation, intermediate phosphate acceptor; P05186; 64,000 tested, under 10 active; activation factor at 20 µM; AID 813; purified TNAP, CDP-star luminescence, 100 mM DEA, 30 min; hits give high values; scale: 0 levamisole-inhibited, 1 vehicle-only enzyme;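 active means activation factor of at least 2 at 20 µM, relative to controls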
M1 agonist: M1 muscarinic receptor agonism. 64,000 tested, 3% active. B-score at 10 µM. CHO-M1 cells, Fluo-4 calcium fluorescence, agonist mode; hits give high values;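 active means fluorescence rise, raw or as B-score row- and column-corrected plate score, outside the 99.7% band of its plate's samples, either direction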
M1 antagonist: antagonists of rat M1 muscarinic receptor; P08482; CHO-M1 cells, Fluo-4 calcium, ACh EC80 antagonist mode; hits give low values; B-score at 10 µM; 64,000 tested, 3.4% active; AID 628;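 active means calcium fluorescence response, raw or row-and-column corrected B-score, differing from the plate sample mean either way at a set confidence level, mostly lower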
S1P1 ag pot: agonists and agonism potentiators of human S1P1 receptor; 56,000 tested, 0.57% active; S1P1 CRE-bla cells, forskolin, beta-lactamase FRET, potentiator mode; S1P1 agonist co-added at EC20, 2 nM; 100% = saturating reference agonist, 0% = basal; AID 449; activation, % at 9.5 µM; P21453;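 active means activation above a cutoff set at the mean activation of all tested compounds plus 3 SD, cut at about 54% in these data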;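 further: forskolin at 4 µM as EC80 and the EC20 agonist is SEW2871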
Target sequence (P21453 whole entry, looked up): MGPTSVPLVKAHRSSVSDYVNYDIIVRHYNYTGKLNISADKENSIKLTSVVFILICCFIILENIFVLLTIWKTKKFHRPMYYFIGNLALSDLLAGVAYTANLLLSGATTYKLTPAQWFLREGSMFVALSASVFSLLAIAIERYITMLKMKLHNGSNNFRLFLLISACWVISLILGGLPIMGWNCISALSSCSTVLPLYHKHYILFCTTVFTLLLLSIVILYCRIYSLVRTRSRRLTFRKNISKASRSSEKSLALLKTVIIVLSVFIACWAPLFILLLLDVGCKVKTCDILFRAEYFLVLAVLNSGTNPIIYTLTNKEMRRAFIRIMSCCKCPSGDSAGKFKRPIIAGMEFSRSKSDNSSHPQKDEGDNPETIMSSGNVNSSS
S1P3 ag: agonists of human S1P3 receptor; S1P3 NFAT-BLA reporter cells, agonism, FRET ratio; relative to 1 µM S1P, basal subtracted; activation, % at 4.5 µM; 60,000 tested, 0.1% active; AID 373;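 active means activation above the screen-wide mean plus 3 SD, cut at about 4.5% in these data, passing the limit was not always enough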
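Assay system: CHO cells stably expressing human S1P3, Gα16 and NFAT-β-lactamase reporter. Timing: overnight plating, 4 h compound 37 °C, 2 h substrate RT. Signal: β-lactamase FRET emission ratio 460/535 nm. Measure: percent activation versus median 1 µM S1P response, basal-subtracted, per plate. Repeats: primary screen single test, confirmation screen in triplicate.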
D1 PAM confirm: D1 receptor (human) allosteric modulation, confirmed; shares compounds with D1 allo mod; AID 642; 2,200 tested, 88% active; HEK293 D1 CRE-luciferase, dopamine EC30 potentiation; hits give high values; luminescence at 10 µM;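 active means luminescence in either of two replicates above the same-plate mean plus 3 SD of the low-dose dopamine control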
D1 ag no DA: D1 (human) signaling in absence of dopamine; AID 646; HEK293 D1 CRE-luciferase, luminescence, no dopamine; hits give high values; 1,900 tested, 0.8% active; shares compounds with D1 allo mod; luminescence at 10 µM; in the data active means luminescence above about 3900
Isoprot counter: counter-screen for D1 modulators: isoproterenol response in HEK293 cells. shares compounds with D1 allo mod. HEK293 D1 CRE-luciferase, isoproterenol EC30 counter-screen; hits give high values. luminescence at 10 µM. 2,200 tested, 63% active. AID 647;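 active means luminescence in either replicate above plate mean of wells with a partly effective reference agonist dose plus 3 SD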;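 further: isoproterenol raises cAMP through native beta-adrenoceptor Gs so signal bypasses D1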
Large screens that a line does not name were inactive (follow-up assays come after a bar, where shown). Rows were chosen to be rich in hits. Some 11% of all compounds tested hit in one or more screens of this group.

Cc1ccccc1Cn1cc(S(=O)(=O)CC(=O)Nc2nccs2)c2ccccc21	none (no result: S1P1 ag pot, S1P3 ag)
Nc1nnc(-c2cn(-c3ccccc3)nc2-c2ccccc2)o1	D1 allo mod 2.98 | D1 PAM confirm 15252 | D1 ag no DA inactive | Isoprot counter 3772
CSc1nc2c(c(=O)n1-c1ccccc1)SCC2	D1 allo mod 2.7 (no result: TNAP act DEA, S1P1 ag pot, S1P3 ag) | D1 PAM confirm 11540 | D1 ag no DA inactive | Isoprot counter inactive
CCOC(=O)c1nnn(-c2nonc2N)c1-c1ccc(OC)cc1	D1 allo mod 11 | D1 PAM confirm 22732 | D1 ag no DA inactive | Isoprot counter 4492
Cc1cc(C)n(CC(O)CN2c3ccccc3Sc3ccccc32)n1 (stereo not given)	none
COC(=O)Nc1nnc(CCc2ccccc2)s1	none
O=C(O)CCCC(=O)Nc1ccccc1Br	D1 allo mod 7.2 | D1 PAM confirm inactive | Isoprot counter inactive
Cn1cccc1C(=S)N=P(C1CCCCC1)(N1CCOCC1)N1CCOCC1	none
CCSc1nc2c(c(=O)[nH]c(=O)n2C)n1Cc1ccc(Cl)cc1	D1 allo mod 5.5 | D1 PAM confirm 15452 | D1 ag no DA inactive | Isoprot counter 4916
CC(=O)c1cc(C#N)c(SCc2ccncc2)nc1C	D1 allo mod 5.61 | D1 PAM confirm 8540 | D1 ag no DA inactive | Isoprot counter inactive
CCOC(=O)CSC1=C(C#N)C(c2ccc(C)o2)CC(=O)N1 (stereo not given)	D1 allo mod 5.35 | D1 PAM confirm 9204 | D1 ag no DA inactive | Isoprot counter inactive
C=CCNc1nc2ccccc2nc1NS(=O)(=O)c1cccs1	D1 allo mod 6.9 | D1 PAM confirm 11704 | Isoprot counter 2836
COc1ccc(C(c2sc3ncnn3c2O)N2CC(C)OC(C)C2)cc1OC (stereo not given)	none (no result: D1 allo mod)
Cc1cc(C)nc(NS(=O)(=O)c2cccs2)c1	none
N#Cc1nc(COc2ccccc2)oc1NCCN1CCOCC1	none (no result: S1P1 ag pot, S1P3 ag)
CCOc1ccccc1-c1nc(-c2cc3ccccc3nc2OC)no1	none
O=C(c1n[nH]c2c1CCCC2)n1ccnc1	none
FC(F)(F)C(Oc1nc(NC2CCCCC2)nc(N2CCOCC2)n1)C(F)(F)F	none
Nc1c(C(=O)NC2CC2)c2nc3ccccc3nc2n1-c1ccc2c(c1)OCO2	none
CCOC(=O)CN(C(=O)CSc1nnc(-c2ccc(OC)c(OC)c2)o1)c1ccc(F)cc1	D1 allo mod 3.06 | D1 PAM confirm 8044 | D1 ag no DA inactive | Isoprot counter inactive
C=CC(=C)CC(NC)c1ccccc1 (stereo not given)	none (no result: D1 allo mod, M1 agonist, M1 antagonist)
COC(=O)c1c(NC(=O)c2ccco2)sc(C(=O)N2CCCC2)c1C	D1 allo mod 6.9 (no result: M1 agonist, M1 antagonist) | D1 PAM confirm 12140 | Isoprot counter 3380
CCOc1ccccc1N1C(=O)CC(Sc2ncccc2C(=O)O)C1=O (stereo not given)	none
COc1ccc2[nH]c(=O)c(CN(CCO)S(=O)(=O)c3ccc4c(c3)OCCO4)cc2c1	none
Cc1ccc(-c2nnn(CC(=O)N(CC(=O)NCc3ccccc3)c3cccc(C)c3C)n2)o1	none (no result: D1 allo mod)
Cc1nn(-c2ccccn2)c(C)c1Oc1ccccc1O	D1 allo mod 3.81 | D1 PAM confirm inactive | D1 ag no DA inactive | Isoprot counter inactive
C=CCN1C(=O)/C(=C2\SC(N3CCOCC3)=NC2=O)c2cc(Br)ccc21	D1 allo mod 8.98 | D1 PAM confirm 17804 | D1 ag no DA inactive | Isoprot counter 4584
CCOc1ccc(-n2c(SC(C)C)nc3c(c2=O)SCC3)cc1	D1 allo mod 14 (no result: S1P1 ag pot, S1P3 ag) | D1 PAM confirm 19936 | D1 ag no DA inactive | Isoprot counter 4596
CSc1nnc2c3ccccc3n(Cc3ccccc3)c2n1	D1 allo mod 10.1 | D1 PAM confirm 15672 | D1 ag no DA inactive | Isoprot counter 4672
